GAA850 FXN act: increases GAA850 frataxin promoter reporter activity | actives 0.56% (n = 360,000) | activation, % at 6 µM | HEK293 lucGAA850 FXN promoter luciferase reporter, 24 h; percent of 10 µM SAHA response | AID 540364;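 active means activation above the average of all compounds screened plus 3 SD, cutoff fixed separately per campaign, cut at about 7.5% in these data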;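 further: 0% = DMSO wells and 100% = 10 µM SAHA wells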
AHR activator: activators of human aryl hydrocarbon receptor; P35869; AHR-responsive luciferase reporter cells, luminescence; activation, % at 5 µM; actives 2.5% (n = 320,000); in the data active means activation above about 47%;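 further: 0% = vehicle wells and 100% = reference agonist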
Target sequence (P35869 whole entry, looked up): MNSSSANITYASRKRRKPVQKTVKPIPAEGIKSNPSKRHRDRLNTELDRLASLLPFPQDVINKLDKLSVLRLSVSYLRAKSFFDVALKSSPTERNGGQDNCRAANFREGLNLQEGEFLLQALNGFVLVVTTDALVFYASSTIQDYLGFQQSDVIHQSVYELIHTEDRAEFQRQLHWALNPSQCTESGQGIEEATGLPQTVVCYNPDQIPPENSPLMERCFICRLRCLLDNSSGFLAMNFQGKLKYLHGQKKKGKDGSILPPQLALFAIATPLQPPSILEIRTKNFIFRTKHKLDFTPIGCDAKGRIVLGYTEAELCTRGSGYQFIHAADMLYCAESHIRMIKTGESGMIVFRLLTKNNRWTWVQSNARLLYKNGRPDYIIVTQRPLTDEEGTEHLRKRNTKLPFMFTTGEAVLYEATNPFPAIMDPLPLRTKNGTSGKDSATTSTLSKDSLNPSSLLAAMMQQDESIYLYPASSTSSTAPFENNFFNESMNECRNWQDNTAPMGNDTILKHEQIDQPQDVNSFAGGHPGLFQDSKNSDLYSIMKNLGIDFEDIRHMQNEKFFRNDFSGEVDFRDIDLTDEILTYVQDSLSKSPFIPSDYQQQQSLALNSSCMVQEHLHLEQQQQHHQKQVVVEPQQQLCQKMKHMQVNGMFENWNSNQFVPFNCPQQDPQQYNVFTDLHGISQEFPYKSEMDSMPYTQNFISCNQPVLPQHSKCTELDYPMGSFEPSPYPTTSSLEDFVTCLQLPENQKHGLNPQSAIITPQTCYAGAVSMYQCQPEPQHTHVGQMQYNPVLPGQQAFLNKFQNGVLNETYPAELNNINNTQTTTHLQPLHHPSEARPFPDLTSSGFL
ABCB6 inh 2: blocks the human ABCB6 transporter. actives 0.19% (n = 360,000). fluorescence ratio to DMSO, % at 10 µM. AID 602162. Q9NP58. K562-ABCB6 porphyrin accumulation, flow cytometry, 1 h; hits give low values;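 active means fluorescence ratio to DMSO below 75%, the collection mean minus 3 SD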;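 further: signal is porphyrin accumulated inside mitochondria; 100% equals median channel fluorescence of DMSO control wells; lower ratio means ABCB6 inhibition with less porphyrin fluorescence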
STAT3 activator: increases IL-6 driven STAT3 reporter signal; U3A cells, IL-6 STAT3-luciferase reporter, luminescence; 100% = signal with IL-6 EC80 alone; activation (% of control), % at 5.6 µM; actives 0.91% (n = 190,000); AID 871;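 active means activation above the screen-wide mean of compound activation plus 3 SD, cut at about 130% in these data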;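 further: 0% = background luminescence of wells with medium and substrate only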
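Material: human STAT1-deficient U3A cells with stable STAT3-luciferase reporter / Probe or stimulus: IL-6 stimulus at 33 ng/mL final / Schedule: 1 h compound pre-exposure, 6 h IL-6 stimulation, 37 °C / Technique: luminescence / Read-out basis: percent of IL-6-only median luminescence / Control set: IL-6-only high control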
* = called active by the depositor. This is a sample that favours compounds with a hit; in the whole collection about 3.3% have one here.

Screening Oc1[nH]c2ccccc2c1C=Nc1ccccc1 returned GAA850 FXN act 7, AHR activator 22 and ABCB6 inh 2 100.
`O=C(NCc1ccncc1)Nc1ccc(Cl)cc1Cl` gave GAA850 FXN act 0, AHR activator 49*, ABCB6 inh 2 82 and STAT3 activator 96.
Screening CC(=NCCc1ccccc1)C1=C(O)CCC1=O returned GAA850 FXN act -1, AHR activator 1, ABCB6 inh 2 89 and STAT3 activator 96.
`O=C1c2ccsc2SCCN1Cc1ccc(Cl)cc1` gave GAA850 FXN act 1, AHR activator 0, ABCB6 inh 2 inactive and STAT3 activator 92.
`Cn1ncc(Br)c1C(=O)Nc1ccc(Cl)cn1` gave GAA850 FXN act 2, AHR activator 65*, ABCB6 inh 2 97 and STAT3 activator 86.
Screening CN(C)CCCNC(=O)C1(O)c2cc(Br)ccc2NC(=O)N1c1c(F)cccc1F (stereo not given) returned GAA850 FXN act 1, AHR activator 2 and ABCB6 inh 2 100.
`COc1cccc(NCc2cc(=O)oc3cc(-c4ccccc4)c(O)cc23)c1` gave GAA850 FXN act 2, AHR activator 76*, ABCB6 inh 2 97 and STAT3 activator 97.
For Cc1ccc(C(=O)Nc2sc3c(c2C#N)CCCCC3)cc1C the results were GAA850 FXN act 5, AHR activator 71*, ABCB6 inh 2 101 and STAT3 activator 121.
`CCN(CC)CC1CN(N=Cc2ccc([N+](=O)[O-])o2)C(=O)O1` (stereo not given) gave GAA850 FXN act 1 and ABCB6 inh 2 107.
O=C(COC(=O)c1c[nH]c2ccccc12)Nc1ccccc1 was read as GAA850 FXN act 1, AHR activator 15 and ABCB6 inh 2 107.
Screening COc1cc(NC(=O)C2=COCCO2)c(OC)cc1Cl returned GAA850 FXN act -2, AHR activator 11 and ABCB6 inh 2 103.
Screening N#Cc1ccccc1NC(=O)c1ccc2c(Cl)c3c(nc2c1)CCCC3 returned GAA850 FXN act 6, AHR activator 5, ABCB6 inh 2 94 and STAT3 activator 105.
`COc1ccc(N2CSC3=C(C#N)C(c4cc(OC)c(OC)cc4OC)CC(=O)N3C2)c(OC)c1` (stereo not given) gave GAA850 FXN act -1, AHR activator 6, ABCB6 inh 2 102 and STAT3 activator 108.
For Cc1ccc(NC(=O)c2ccc3snnc3c2)cc1 the results were GAA850 FXN act 5, AHR activator 63*, ABCB6 inh 2 91 and STAT3 activator 93.
`CC1C(=O)N(Cc2cn(CCC3OCCO3)nn2)CCS(=O)(=O)N1Cc1ccc(-c2cccc(CO)c2)cc1` (stereo not given) gave GAA850 FXN act -2 and ABCB6 inh 2 92.
CCOC(=O)c1c(C)[nH]c(C(=O)OC(C)C(=O)NC2CCCCC2C)c1C (stereo not given) was read as GAA850 FXN act 1, AHR activator 5 and ABCB6 inh 2 92.
`O=C(CN(C1CCCCC1)S(=O)(=O)c1ccc(F)cc1)NCC1CCCO1` (stereo not given) gave GAA850 FXN act 12* and ABCB6 inh 2 100.
For CCOC(=O)c1ccc(OC(=O)CCCCCN=C(N)N)cc1 the results were GAA850 FXN act 0, AHR activator -4 and ABCB6 inh 2 92.
For C=CCNC(=S)N/N=C/c1ccc(-c2cc(Cl)ccc2Cl)o1 the results were GAA850 FXN act 2, AHR activator 18, ABCB6 inh 2 107 and STAT3 activator 81.
O=C(Nc1ccc2c(c1)CCC2)c1ccc(Cl)nc1 was read as GAA850 FXN act 5, AHR activator 17, ABCB6 inh 2 97 and STAT3 activator 137*.
CNC(=S)NNC(=O)c1oc2nc(-c3ccccc3)cc(C)c2c1N was read as GAA850 FXN act 2, AHR activator 56* and ABCB6 inh 2 100.
`O=[N+]([O-])c1ccc2c(c1)/C(=N\O)c1ccccc1-2` gave GAA850 FXN act -2, AHR activator -5 and ABCB6 inh 2 100.
CCn1c(=O)c(C(=O)NC(C)C)c(O)c2ccccc21 was read as GAA850 FXN act 0, AHR activator 76*, ABCB6 inh 2 96 and STAT3 activator 103.
For CCc1n[nH]c(=S)n1/N=C/c1ccc(-c2ccc(Br)cc2)o1 the results were GAA850 FXN act 2, AHR activator 5 and ABCB6 inh 2 96.
Screening CN(CC(=O)NCC1CCCO1)S(=O)(=O)c1ccc2ccccc2c1 (stereo not given) returned GAA850 FXN act 0 and ABCB6 inh 2 101.
For Cc1oc(-c2ccccc2)nc1C(=O)N1CCN(c2ccc(F)cc2)CC1 the results were GAA850 FXN act 0, AHR activator 1, ABCB6 inh 2 100 and STAT3 activator 95.
For COC(=O)c1c(NC(=O)C2CC=CCC2C(=O)O)sc2c1CCCCC2 (stereo not given) the results were GAA850 FXN act 1, AHR activator 1 and ABCB6 inh 2 97.
Screening CSC(=S)N/N=C/c1ccc(N(C)C)cc1 returned GAA850 FXN act 2, AHR activator 51*, ABCB6 inh 2 95 and STAT3 activator 100.
COc1ccc(Nc2ncnc3sccc23)cc1OC was read as GAA850 FXN act 1, AHR activator 64* and ABCB6 inh 2 96.
`CCOC(=O)CCP(=O)(O)C(O)c1ccc(OC)cc1` (stereo not given) gave GAA850 FXN act 2, AHR activator 0, ABCB6 inh 2 111 and STAT3 activator 105.
`CCCCNc1nc(Nc2ccc(C)c(Cl)c2)c2cnn(C)c2n1` gave GAA850 FXN act 0, AHR activator 79* and ABCB6 inh 2 83.
For COc1ccccc1-n1cc(-c2ccc(Br)cc2)[nH]c1=S the results were GAA850 FXN act 0, AHR activator 78* and ABCB6 inh 2 93.
`Cc1ccc(S(=O)(=O)N2CCN(C(=O)[C@H](Cc3ccccc3)NC(=O)c3ccco3)CC2)cc1C` gave GAA850 FXN act -1, AHR activator -1 and ABCB6 inh 2 99.
For COc1ccc(-c2cc(C(=O)N(C)Cc3ccc(F)cc3)c3ccccc3n2)cc1OC the results were GAA850 FXN act 0, AHR activator 64* and ABCB6 inh 2 91.
`C=CCn1c(C)cc(C(=O)CSc2n[nH]c(N)n2)c1C` gave GAA850 FXN act 4, AHR activator 50*, ABCB6 inh 2 99 and STAT3 activator 105.
COc1ccccc1NC(=O)c1cc(-c2ccc(C)o2)nc2ccccc12 was read as GAA850 FXN act 0, AHR activator 72* and ABCB6 inh 2 91.
COc1cc(OC)c(NC(=O)CCc2ccccc2)cc1Cl was read as GAA850 FXN act 0, AHR activator 50*, ABCB6 inh 2 101 and STAT3 activator 105.
Cc1ccc(-n2c(SCC(N)=O)nc3c(c2=O)C2(CCCC2)Cc2ccccc2-3)cc1 was read as GAA850 FXN act -7, AHR activator 0, ABCB6 inh 2 103 and STAT3 activator 101.
